# High-throughput results deposited in PubChem by Sanford-Burnham Center for Chemical Genomics.
# The list is not random: actives were taken first. Their share in the collection is about 2%.
# DNMT1 inh = blocks human DNA methyltransferase DNMT1. 0.83% of 360,000 active. AID 588458. DNMT1 molecular beacon, Hinp1I cleavage, fluorescence. inhibition (reported as % activation of signal), % at 10 µM. P26358; in the data active = inhibition above about 50%
# CSN deneddyl inh = inhibitors of human CSN-mediated cullin deneddylation; Q92905; inhibition, % at 12.5 µM; Purified CSN, SCF-Nedd8-OG deneddylation, fluorescence polarization; 0.38% of 360,000 active;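 active = pattern-corrected inhibition above about 35%, with an unprinted fluorescence ratio check between 0.5 and 1.5, limit read from the data, passing the limit was not always enough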;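 note: 0% = enzyme with substrate and 100% = substrate without enzyme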
#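 Detection – fluorescence polarization · System – HEK293T-derived human Csn5 enzyme · Controls – substrate-only high control, full reaction low control · Timing – 90 min, room temperature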
# Scp1 inh = inhibitors of human Scp-1 phosphatase; Q9GZU7; Recombinant Scp1, phosphopeptide, malachite green phosphate absorbance; inhibition, % at 20 µM; 0.88% of 340,000 active;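 active = inhibition above about 50% at 20 µM, limit read from the data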;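 note: plate controls were DMSO wells with enzyme for no effect and wells lacking enzyme for full effect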
# Target sequence (Q9GZU7 76-261 limits assumed): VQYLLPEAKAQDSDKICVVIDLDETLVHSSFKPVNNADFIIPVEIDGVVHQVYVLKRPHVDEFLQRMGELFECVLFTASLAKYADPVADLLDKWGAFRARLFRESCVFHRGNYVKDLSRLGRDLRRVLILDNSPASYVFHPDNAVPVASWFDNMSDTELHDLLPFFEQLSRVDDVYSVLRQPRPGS
#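 Material: truncated SCP-1 phosphatase (76-261aa) / Buffer or medium: 50 mM Tris acetate pH 5.5, 0.005% Tween-20, 10 mM MgCl2 / Compound dosing: one concentration, 20 µM, with 1.0% DMSO / Incubation: 45 min room-temperature reaction, 5 min colour, 30 min stabiliser / Detection: colorimetric free-phosphate detection, absorbance 630 nm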
# STEP block = inhibitors of human striatal-enriched phosphatase STEP; P54829; recombinant STEP, OMFP fluorogenic substrate, fluorescence; inhibition, % at 20 µM; 0.25% of 360,000 active;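 active = inhibition at 20 µM, scaled per plate between control wells, above about 37%, limit read from the data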;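 note: 0% = DMSO with enzyme and substrate and 100% = substrate only without enzyme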
#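 material = STEP tyrosine phosphatase | reagent = fluorogenic phosphatase substrate OMFP at 25 µM final | doses = single compound dose of 20 µM, 1% DMSO final | schedule = 20 min reaction, room temperature, in the dark | measured by = fluorescence, 480/540 nm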
# SUMO1-SIM PPI = modulators of human SUMO1-mediated protein-protein interactions | SUMO1 binding to a labelled peptide, TR-FRET, 1 h | P63165 | inhibition, % at 20 µM | AID 602429 | 0.33% of 360,000 active; in the data active = inhibition above about 37%
# Target sequence (P63165 whole entry, looked up): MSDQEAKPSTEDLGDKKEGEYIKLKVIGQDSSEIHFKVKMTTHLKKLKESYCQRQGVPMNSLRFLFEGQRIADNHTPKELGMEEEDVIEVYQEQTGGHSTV
# LMPTP block = LMPTP (human) inhibition; inhibition, % at 20 µM; AID 651560; P24666; recombinant LMPTP-A, OMFP fluorogenic substrate, fluorescence intensity; 0.22% of 360,000 active;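 active = compounds that cut the enzyme signal by at least half of the control window in the single-dose screen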;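 note: plate controls were DMSO wells with enzyme plus substrate for no effect and substrate without enzyme for full effect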
#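 test system = LMPTP-A | amount = 0.625 nM LMPTP-A final | reagent = fluorogenic phosphatase substrate OMFP at 400 µM final | incubation = 50 min at room temperature | benchmarks = no-enzyme low control, uninhibited high control | medium = Bis-Tris pH 6.0, DTT, detergent | signal = fluorescence intensity of OMFP turnover product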
# Numbers without * were called inactive; . = no result shown; + = active, no number.
SMILES,DNMT1 inh,CSN deneddyl inh,Scp1 inh,STEP block,SUMO1-SIM PPI,LMPTP block
O=C(O)CCCNC(=O)/C=C/c1ccco1,88*,18,72*,4,-1,4
NC(=O)c1ccsc1NC(=O)c1cc(=O)c2ccccc2o1,-2,13,10,4,63*,9
N#Cc1c(N)n(C2CCCCC2)c2nc3ccccc3nc12,-15,8,3,-1,10,2
CCOC(=O)C1=C(C)N=c2sc(=Cc3ccc(OCC(=O)O)cc3)c(=O)n2C1c1ccc(SC)cc1 (stereo not drawn),89*,38*,.,94*,107*,65*
C=CCn1c(SCC(=O)NCC2CCCO2)nc2scc(-c3ccccc3)c2c1=O (stereo not drawn),1,6,-8,1,4,0
Cc1nc2ccc(C(=O)N/N=C/c3cc([N+](=O)[O-])ccc3O)cc2[nH]1,2,2,38,49*,-8,17
N#Cc1cccc(NC(=O)CSc2ccc3c4c(cccc24)C(=O)c2ccccc2-3)c1,82*,-1,42,-9,-14,27
CCOC(=O)C1=C(c2ccccc2)N=c2s/c(=C\c3ccc(O)cc3)c(=O)n2C1c1cccs1 (stereo not drawn),-21,45*,-8,0,-2,2
O=c1oc2cc(O)ccc2c2oc3cc(O)ccc3c12,-1,4,21,0,48*,21
Cc1c(O)ccc(-c2n[nH]c(C(=O)O)c2-c2nc3ccccc3s2)c1O,0,1,-14,-1,3,-2
Cc1[nH]n(C(N)=S)c(=O)c1N=Nc1cccc([N+](=O)[O-])c1C,-11,-2,-4,3,-29,-1
Cc1ccnc(NC(=O)C2CCCN(S(=O)(=O)c3ccc4[nH]c(=O)ccc4c3)C2)c1 (stereo not drawn),-4,0,-4,-2,8,-1
CN(C)c1ccc(C=c2c3cc([N+](=O)[O-])ccc3n3c2cc(-c2ccccc2)[n+]3C)cc1,36,5,4,9,59*,68*
O=C(NCc1ccco1)c1sc(=S)n2c1[nH]c(=O)c1ccccc12,-1,10,47,19,8,1
COc1ccc(NC(=O)c2ccc(CNc3c(N4CCCC4)c(=O)c3=O)cc2)cc1Cl,1,3,-4,0,58*,4
CN(C)c1ccccc1-c1cc(NC=O)c2ncc(-c3cccc(C(F)(F)F)c3)n2c1,+,-75,.,-157,-1,-5
O=C(Nc1cccc(-c2nc3ncccc3o2)c1)c1sc2ccccc2c1Cl,42,1,2,10,1,50*
CN(C)c1ccc(Sc2ccc3nc(N)nc(N)c3c2)cc1,-20,2,.,2,-31,51*
C#CCOCCOCCOCCNc1nc(N2CCN(C(=O)CCCCCCCCCCNC(=O)[C@H]([C@@H](C)CC)n3cc(CCCCN=C(N)N)nn3)CC2)nc(N2CCN(C(=O)CCCCCCCCCCNC(=O)[C@H](CO)n3cc(CCCCCN)nn3)CC2)n1,-81,106*,35,14,47*,6
COc1ccc(CCNC(=O)C(C(=O)c2ccc(F)cc2)n2ccccc2=O)cc1OC (stereo not drawn),4,1,-3,-3,3,-1
CCCCc1ccc(-c2csc(/C(C#N)=C/c3ccc(C)o3)n2)cc1,16,41*,-11,4,1,2
NS(=O)(=O)c1ccc(CCNC(=O)c2cccc(S(=O)(=O)N3CCc4ccccc43)c2)cc1,0,2,.,-3,-8,0
CC(=O)Nc1ccc(NC(=O)c2cc(-c3ccc(C)cc3O)n[nH]2)cc1,-6,-1,2,3,74*,0
O=C(Cn1nnc(-c2ccccc2)n1)NNC(=O)c1ccccc1,3,2,0,0,1,-1
CCOC(=O)/C(=C/c1ccc(OC(=O)c2ccccc2)cc1)C(C)=O,-5,6,-7,0,-2,0
Oc1cccc(C=Nc2cccc3ccccc23)c1O,-9,15,-7,6,68*,25
O=S(=O)(Nc1ccccc1F)c1cccc(NC(=S)NCCN2CCOCC2)c1,-4,7,-7,92*,3,5
Cc1ccc(S(=O)(=O)N2CCOCC2)cc1C(=O)Nc1ccc(-c2cn3ccsc3n2)cc1,-5,1,-8,-2,45*,1
Cc1cc(C)c(NC(=S)N(CCN(C)C)Cc2cccs2)c(C)c1,-1,-4,1,1,0,-3
